Measured values taken from ChEMBL document CHEMBL3272018, “Synthesis of aziridinylallylaminophosphine oxides and sulfides as potential adjuvant cancer chemotherapeutic agents” (J Med Chem, 1976).

How the values were obtained:
[1] = system: Rattus norvegicus; assay: Toxicity in rat allografted with rat Walker 256 cells intramuscularly assessed as change in body weight at 2 mg/kg, qd administered for 5 days; format: organism-based; design: dose 2 mg/kg, route intramuscular; details: in vivo, im, 120 h
Method in brief: (§1)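 Walker 256 carcinoma solid-tumour system in rats (parent line, or the line resistant to cytoxan). Dosing was one injection per day for 5 days. Toxicity was taken as the average net body-weight change of the treated group minus the average net weight change of the untreated tumour-bearing controls, in grams.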

[2] = system: Rattus norvegicus; assay: Toxicity in rat allografted with rat Walker 256 cells intramuscularly assessed as change in body weight at 1 mg/kg, qd administered for 5 days; format: organism-based; design: dose 1 mg/kg, route intramuscular; details: in vivo, im, 120 h; method in brief: as §1
[3] = system: Rattus norvegicus; assay: Toxicity in rat allografted with rat Walker 256 cells intramuscularly assessed as change in body weight at 0.5 mg/kg, qd administered for 5 days; format: organism-based; design: dose 0.5 mg/kg, route intramuscular; details: in vivo, im, 120 h; method in brief: as §1
[4] = system: Rattus norvegicus; assay: Toxicity in rat allografted with rat Walker 256 cells intramuscularly assessed as change in body weight at 0.25 mg/kg, qd administered for 5 days; format: organism-based; design: dose 0.25 mg/kg, route intramuscular; details: in vivo, im, 120 h; method in brief: as §1
[5] = system: Rattus norvegicus; assay: Toxicity in rat allografted with rat Walker 256 cells intramuscularly assessed as change in body weight at 0.125 mg/kg, qd administered for 5 days; format: organism-based; design: dose 0.125 mg/kg, route intramuscular; details: in vivo, im, 120 h; method in brief: as §1
[6] = system: Rattus norvegicus; assay: Toxicity in rat allografted with rat Walker 256 cells intramuscularly assessed as change in body weight at 0.062 mg/kg, qd administered for 5 days; format: organism-based; design: dose 0.062 mg/kg, route intramuscular; details: in vivo, im, 120 h; method in brief: as §1
[7] = system: Rattus norvegicus; assay: Toxicity in rat allografted with rat Walker 256 cells intramuscularly assessed as change in body weight at 0.031 mg/kg, qd administered for 5 days; format: organism-based; design: dose 0.031 mg/kg, route intramuscular; details: in vivo, im, 120 h; method in brief: as §1
[8] = system: Rattus norvegicus; assay: Toxicity in rat allografted with cytoxan-resistant rat Walker 256 cells intramuscularly assessed as change in body weight at 2 mg/kg, qd administered for 5 days; format: organism-based; design: dose 2 mg/kg, route intramuscular; details: in vivo, im, 120 h; method in brief: as §1
[9] = system: Rattus norvegicus; assay: Toxicity in rat allografted with cytoxan-resistant rat Walker 256 cells intramuscularly assessed as change in body weight at 1 mg/kg, qd administered for 5 days; format: organism-based; design: dose 1 mg/kg, route intramuscular; details: in vivo, im, 120 h; method in brief: as §1
[10] = system: Rattus norvegicus; assay: Toxicity in rat allografted with cytoxan-resistant rat Walker 256 cells intramuscularly assessed as change in body weight at 0.5 mg/kg, qd administered for 5 days; format: organism-based; design: dose 0.5 mg/kg, route intramuscular; details: in vivo, im, 120 h; method in brief: as §1
[11] = system: Rattus norvegicus; assay: Toxicity in rat allografted with cytoxan-resistant rat Walker 256 cells intramuscularly assessed as change in body weight at 0.25 mg/kg, qd administered for 5 days; format: organism-based; design: dose 0.25 mg/kg, route intramuscular; details: in vivo, im, 120 h; method in brief: as §1
[12] = system: Rattus norvegicus; assay: Toxicity in rat allografted with cytoxan-resistant rat Walker 256 cells intramuscularly assessed as change in body weight at 0.12 mg/kg, qd administered for 5 days; format: organism-based; design: dose 0.12 mg/kg, route intramuscular; details: in vivo, im, 120 h
Method in brief: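 Cytoxan-resistant Walker 256 solid tumour in rats, one injection daily for 5 days. Toxicity is the average net body-weight change of the treated group minus that of the untreated controls, in grams.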

[13] = system: W256; assay: Antitumor activity against rat Walker 256 cells intramuscularly allografted in rat assessed as tumor growth inhibition at 2 mg/kg, qd administered for 5 days relative to control; format: functional; details: W256, im, 120 h, route intramuscular, read-out: TGI
Method in brief: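 Walker 256 carcinoma grown as a solid tumour in rats, with one injection daily for 5 days. Response is given as T/C %, the treated-group measure over the untreated-control tumour measure; a smaller value means more activity. Host toxicity is the mean net weight change of treated minus control animals, in grams.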

[14] = system: W256; assay: Antitumor activity against rat Walker 256 cells intramuscularly allografted in rat assessed as tumor growth inhibition at 1 mg/kg, qd administered for 5 days relative to control; format: functional; details: W256, im, 120 h, route intramuscular, read-out: TGI
Method in brief: (§2)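 Dosed once daily for 5 days. Response is tumor progression in treated (T) versus untreated control (C) animals, expressed as T/C percentage. Host weight change is reported as the average net weight change of the test group minus that of the controls, in grams.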

[15] = system: W256; assay: Antitumor activity against rat Walker 256 cells intramuscularly allografted in rat assessed as tumor growth inhibition at 0.5 mg/kg, qd administered for 5 days relative to control; format: functional; details: W256, im, 120 h, route intramuscular, read-out: TGI; method in brief: as §2
[16] = system: W256; assay: Antitumor activity against rat Walker 256 cells intramuscularly allografted in rat assessed as tumor growth inhibition at 0.25 mg/kg, qd administered for 5 days relative to control; format: functional; details: W256, im, 120 h, route intramuscular, read-out: TGI; method in brief: as §2
[17] = system: W256; assay: Antitumor activity against rat Walker 256 cells intramuscularly allografted in rat assessed as tumor growth inhibition at 0.125 mg/kg, qd administered for 5 days relative to control; format: functional; details: W256, im, 120 h, route intramuscular, read-out: TGI; method in brief: as §2
[18] = system: W256; assay: Antitumor activity against rat Walker 256 cells intramuscularly allografted in rat assessed as tumor growth inhibition at 0.062 mg/kg, qd administered for 5 days relative to control; format: functional; details: W256, im, 120 h, route intramuscular, read-out: TGI; method in brief: as §2
[19] = system: W256; assay: Antitumor activity against rat Walker 256 cells intramuscularly allografted in rat assessed as tumor growth inhibition at 0.031 mg/kg, qd administered for 5 days relative to control; format: functional; details: W256, im, 120 h, route intramuscular, read-out: TGI; method in brief: as §2
[20] = system: W256; assay: Antitumor activity against cytoxan-resistant rat Walker 256 cells intramuscularly allografted in rat assessed as tumor growth inhibition at 2 mg/kg, qd administered for 5 days relative to control; format: functional; details: W256, im, 120 h, route intramuscular, read-out: TGI; method in brief: as §2
[21] = system: W256; assay: Antitumor activity against cytoxan-resistant rat Walker 256 cells intramuscularly allografted in rat assessed as tumor growth inhibition at 1 mg/kg, qd administered for 5 days relative to control; format: functional; details: W256, im, 120 h, route intramuscular, read-out: TGI; method in brief: as §2

## C=CCN(CC=C)P(=O)(N1CC1)N1CC1
[1]
  Activity: -44 g
[2]
  Activity: -26 g
[3]
  Activity: -6 g
[4]
  Activity: -12 g
[5]
  Activity: -1 g
[6]
  Activity: -5 g
[7]
  Activity: 0 g
[8]
  Activity: -2 g
[9]
  Activity: -13 g
[10]
  Activity: -13 g
[11]
  Activity: 0 g
[12]
  Activity: -14 g
[13]
  inhibition in vivo at 2 mg/kg: 0%
[14]
  inhibition in vivo at 1 mg/kg: 0%
[15]
  inhibition in vivo at 0.5 mg/kg: 0%
[16]
  inhibition in vivo at 0.25 mg/kg: 0%
[17]
  inhibition in vivo at 0.125 mg/kg: 1%
[18]
  inhibition in vivo at 0.062 mg/kg: 7%
[19]
  inhibition in vivo at 0.031 mg/kg: 24%
[20]
  inhibition in vivo at 2 mg/kg: 9%
[21]
  inhibition in vivo at 1 mg/kg: 40%
